Activity calls are given as the source filed them. The rule behind the calls is not given here.
Key:
[1] = Volume of distribution at steady state in CD1 mouse at 0.4 mg/kg, iv administered as cassette dose measured upto 24 hrs by LC-MS/MS analysis; type: ADME, organism-based; settings: in vivo, read-out: Vdss
Method in brief: (§1)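 Male CD1 mice (second cassette 28–29 g, 7–8 weeks) given one IV 5-in-1 cassette at 0.4 mg/kg per compound in 5% DMAC/5% Solutol HS15/90% saline. Blood (~20 µL) into K2EDTA from the facial vein at 0.083–24 h, terminal bleed by cardiac puncture under isoflurane. Blood diluted with deionised water, stored at −80 °C, analysed by positive-ESI mass spectrometry.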

[2] = molecular target: PCSK9/LDLR (Homo sapiens, UniProt Q8NBP7); assay: Inhibition of recombinant human His-tagged PCSK9 interaction with recombinant LDLR AB domain (unknown origin) measured after 3 hrs by horseradish peroxidase-coupled TMB substrate based spectrophotometry; type: protein assay
Chain of PCSK9/LDLR (Q8NBP7 31-152 limits assumed): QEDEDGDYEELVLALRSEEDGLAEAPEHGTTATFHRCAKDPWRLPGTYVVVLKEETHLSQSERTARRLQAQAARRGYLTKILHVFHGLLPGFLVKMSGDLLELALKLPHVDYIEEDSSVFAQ
Chain of PCSK9/LDLR (Q8NBP7 153-692 limits assumed): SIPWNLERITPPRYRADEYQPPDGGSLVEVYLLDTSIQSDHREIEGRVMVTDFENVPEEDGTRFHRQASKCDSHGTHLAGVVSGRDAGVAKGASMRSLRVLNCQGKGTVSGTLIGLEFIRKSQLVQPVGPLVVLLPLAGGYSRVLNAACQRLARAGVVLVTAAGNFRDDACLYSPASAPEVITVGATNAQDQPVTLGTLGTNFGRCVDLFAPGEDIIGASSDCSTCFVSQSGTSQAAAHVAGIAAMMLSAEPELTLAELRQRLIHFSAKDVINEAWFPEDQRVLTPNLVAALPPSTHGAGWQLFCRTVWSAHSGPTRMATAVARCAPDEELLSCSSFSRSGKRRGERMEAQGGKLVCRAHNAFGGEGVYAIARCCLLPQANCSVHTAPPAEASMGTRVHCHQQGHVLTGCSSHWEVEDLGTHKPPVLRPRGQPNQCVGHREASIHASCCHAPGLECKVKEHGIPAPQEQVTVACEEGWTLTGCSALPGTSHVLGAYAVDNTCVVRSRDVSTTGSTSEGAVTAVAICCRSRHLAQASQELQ
Chain of PCSK9/LDLR (P01130 22-860 partner limits assumed): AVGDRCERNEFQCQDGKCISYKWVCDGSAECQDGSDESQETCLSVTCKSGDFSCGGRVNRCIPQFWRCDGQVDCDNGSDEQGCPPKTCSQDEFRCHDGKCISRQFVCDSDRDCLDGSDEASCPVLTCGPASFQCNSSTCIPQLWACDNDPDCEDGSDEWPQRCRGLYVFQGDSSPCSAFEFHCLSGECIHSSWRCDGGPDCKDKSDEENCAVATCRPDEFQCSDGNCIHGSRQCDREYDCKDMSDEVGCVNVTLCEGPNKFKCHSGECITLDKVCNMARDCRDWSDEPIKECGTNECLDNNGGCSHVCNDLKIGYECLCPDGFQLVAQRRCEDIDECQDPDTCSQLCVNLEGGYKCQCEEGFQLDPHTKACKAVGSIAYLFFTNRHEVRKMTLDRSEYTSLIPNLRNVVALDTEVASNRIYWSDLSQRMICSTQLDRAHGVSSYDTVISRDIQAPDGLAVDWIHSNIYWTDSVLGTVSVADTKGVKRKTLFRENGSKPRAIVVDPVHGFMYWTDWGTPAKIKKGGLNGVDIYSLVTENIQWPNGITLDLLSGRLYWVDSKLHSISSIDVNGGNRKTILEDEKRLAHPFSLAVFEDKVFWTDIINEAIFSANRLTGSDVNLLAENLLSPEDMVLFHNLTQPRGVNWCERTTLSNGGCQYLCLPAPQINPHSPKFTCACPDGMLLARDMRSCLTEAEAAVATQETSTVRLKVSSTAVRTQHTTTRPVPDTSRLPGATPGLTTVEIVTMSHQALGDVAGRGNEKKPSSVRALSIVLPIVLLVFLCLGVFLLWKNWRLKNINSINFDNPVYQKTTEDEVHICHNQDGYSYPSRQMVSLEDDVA
Method in brief: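 ELISA plates pre-coated with LDLR-EGF-AB domain. Compounds serially diluted from 10 mM DMSO stocks in reaction buffer, with 7 ng His-tagged human PCSK9 added, 3 h at room temperature with shaking. Binding detected with biotinylated anti-His antibody (1 h), then HRP-streptavidin (20 min), then substrate (15 min); absorbance read at 450/540 nm. IC50 taken from the % inhibition curve.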

[3] = Oral bioavailability in C57BL/6 mouse at 20 mg/kg administered as single dose measured upto 24 hrs by LC-MS/MS analysis; type: ADME, organism-based; settings: in vivo
Method in brief: (§2)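 Male C57BL/6 mice, single dose: IV 5 mg/kg in 85% saline/10% Solutol HS15/5% DMSO; SC 20 mg/kg in same vehicle; PO 20 mg/kg in 1% methylcellulose in water. About 110 µL blood taken into K2EDTA by retro-orbital puncture (terminal bleed by cardiac puncture under isoflurane) at 0.033–24 h. Plasma spun at 2000 g, 5 min, 4 °C, stored near −70 °C; n = 3 per route.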

[4] = Cmax in C57BL/6 mouse at 20 mg/kg, po administered as single dose measured upto 24 hrs by LC-MS/MS analysis; type: ADME, organism-based; parameters: dose 20 mg/kg, route oral; settings: in vivo; method in brief: as §2
[5] = Toxicity in C57BL/6 mouse assessed as change in body weight at 3.28 to 16.4 mg/kg/day, sc administered daily for 14 days; type: organism-based; settings: in vivo, 336 h
[6] = molecular target: Platelet-derived growth factor receptor beta (Homo sapiens, UniProt P09619); assay: Inhibition of recombinant human N-terminal GST-tagged PDGFRbeta cytoplasmic domain (557 to 1106 residues) expressed in baculovirus expression system using FAM-labelled P22 peptide as substrate preincubated for 10 mins followed by substrate addition and measured after 1 hr in presence of ATP by fluorescence assay
Chain of Platelet-derived growth factor receptor beta (P09619 whole entry, the tested form may be a part): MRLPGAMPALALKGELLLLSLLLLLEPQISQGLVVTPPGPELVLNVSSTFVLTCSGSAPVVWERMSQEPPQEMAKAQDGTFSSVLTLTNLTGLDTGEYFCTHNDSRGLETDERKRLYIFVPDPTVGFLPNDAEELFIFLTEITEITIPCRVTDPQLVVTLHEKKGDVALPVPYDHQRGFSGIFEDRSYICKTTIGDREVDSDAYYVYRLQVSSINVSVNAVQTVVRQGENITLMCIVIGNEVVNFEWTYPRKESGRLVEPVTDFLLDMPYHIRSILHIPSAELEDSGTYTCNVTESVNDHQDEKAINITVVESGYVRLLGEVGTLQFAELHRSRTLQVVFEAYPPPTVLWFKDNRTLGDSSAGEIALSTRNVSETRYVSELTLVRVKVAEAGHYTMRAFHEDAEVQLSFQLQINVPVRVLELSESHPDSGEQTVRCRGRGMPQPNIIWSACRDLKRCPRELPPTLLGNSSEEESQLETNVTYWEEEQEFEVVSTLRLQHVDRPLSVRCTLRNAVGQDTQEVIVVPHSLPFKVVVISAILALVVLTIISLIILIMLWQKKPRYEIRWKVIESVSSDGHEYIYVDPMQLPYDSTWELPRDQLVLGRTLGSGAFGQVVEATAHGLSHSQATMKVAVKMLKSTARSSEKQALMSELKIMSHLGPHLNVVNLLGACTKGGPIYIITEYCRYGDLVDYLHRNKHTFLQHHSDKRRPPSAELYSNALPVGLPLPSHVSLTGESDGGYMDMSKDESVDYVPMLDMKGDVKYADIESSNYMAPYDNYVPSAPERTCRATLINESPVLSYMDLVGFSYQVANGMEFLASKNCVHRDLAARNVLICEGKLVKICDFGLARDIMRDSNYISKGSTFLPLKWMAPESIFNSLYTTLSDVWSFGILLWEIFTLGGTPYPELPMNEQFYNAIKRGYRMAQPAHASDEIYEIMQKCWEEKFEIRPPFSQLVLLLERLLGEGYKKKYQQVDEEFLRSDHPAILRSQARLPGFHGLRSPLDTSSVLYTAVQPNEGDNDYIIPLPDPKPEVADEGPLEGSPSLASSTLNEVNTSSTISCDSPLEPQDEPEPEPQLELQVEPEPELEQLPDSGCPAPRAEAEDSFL

[7] = Time at which plasma concentration exceeds in vitro IC50 for inhibition of recombinant human His-tagged PCSK9 interaction with recombinant LDLR AB domain (unknown origin) in C57BL/6 mouse at 20 mg/kg, sc administered as single dose; type: organism-based; settings: in vivo
[8] = system: PCSK9/LDLR (Homo sapiens), Q8NBP7+P01130 [D374Y]; assay: Inhibition of PCSK9 D374Y mutant (unknown origin) and LDLR protein-protein interaction expressed in human PBMCs assessed as increase in LDLR expression on lymphocyte surface at 1 to 10 uM measured after 4 hrs by flow cytometry analysis
Method in brief: (§3)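 PBMCs from healthy donors, frozen and then thawed, plated at 2 × 10^5 per well in RPMI with 10 mM HEPES, 1 mM pyruvate and 0.5% FCS for 2 h at 37 °C. Treated 4 h with or without 600 ng/mL PCSK9-D374Y plus compound. Cells stained 20 min at room temperature with APC-conjugated anti-LDLR; at least 5 × 10^3 gated lymphocytes read by flow cytometry. Values as % of PCSK9-free vehicle; triplicates, t test.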

[9] = Toxicity in C57BL/6 mouse assessed as change in behavior at 3.28 to 16.4 mg/kg/day, sc administered daily for 14 days; type: organism-based; settings: in vivo, 336 h
[10] = system: PCSK9/LDLR (Homo sapiens), Q8NBP7+P01130 [D374Y]; assay: Inhibition of PCSK9 D374Y mutant (unknown origin) and LDLR protein-protein interaction in human HepG2 cells assessed as increase in Bodipy FL-labelled LDL uptake preincubated for 16 hrs followed by Bodipy FL-labelled LDL addition and measured after 4 hrs by fluorescence assay; type: cell-based
Method in brief: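 HepG2 cells seeded at 2 × 10^5 cells/mL and attached overnight, then incubated 16 h with PCSK9-D374Y (2 μg/mL) plus compound (0.1 or 1 µM). Medium replaced with 10 μg/mL Bodipy FL LDL for 4 h. Cells washed with warm PBS; fluorescence read at ex 485/em 530 nm. Mean ± S.D.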

[11] = Bioavailability in C57BL/6 mouse at 20 mg/kg, sc administered as single dose measured upto 24 hrs by LC-MS/MS analysis; type: ADME, organism-based; settings: in vivo; method in brief: as §2
[12] = Tmax in C57BL/6 mouse at 20 mg/kg, po administered as single dose measured upto 24 hrs by LC-MS/MS analysis; type: ADME, organism-based; settings: in vivo; method in brief: as §2
[13] = molecular target: Proprotein convertase subtilisin/kexin type 9 (Homo sapiens) (UniProt Q8NBP7); assay: Binding affinity to biotinylated recombinant human PCSK9 at 0.8 to 1.6 uM incubated for 2 mins followed by further incubation for 10 mins by biolayer interferometry
Chain of Proprotein convertase subtilisin/kexin type 9 (Homo sapiens) (Q8NBP7 31-152 limits assumed): as the sequence (Q8NBP7 31-152 limits assumed) above
Chain of Proprotein convertase subtilisin/kexin type 9 (Homo sapiens) (Q8NBP7 153-692 limits assumed): as the sequence (Q8NBP7 153-692 limits assumed) above
Method in brief: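 Biolayer interferometry: biotinylated PCSK9 (27 µg/mL) loaded onto a Super Streptavidin biosensor and blocked with biocytin. Compound (0.2–25.6 µM) associated for 2 min, then dissociated for 10 min. Background signal subtracted to remove non-specific binding.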

[14] = AUClast in C57BL/6 mouse at 20 mg/kg, po administered as single dose measured upto 24 hrs by LC-MS/MS analysis; type: ADME, organism-based; parameters: dose 20 mg/kg, time < 24 hr, route oral; settings: in vivo; method in brief: as §2
[15] = Mean residence time ( 0 to infinity) in C57BL/6 mouse at 5 mg/kg, iv administered as single dose measured upto 24 hrs by LC-MS/MS analysis; type: ADME, organism-based; settings: in vivo; method in brief: as §2
[16] = Terminal half life in C57BL/6 mouse at 20 mg/kg, sc administered as single dose measured upto 24 hrs by LC-MS/MS analysis; type: ADME, organism-based; settings: in vivo, read-out: beta t1/2 (converted); method in brief: as §2
[17] = system: PCSK9/LDLR (Homo sapiens), Q8NBP7+P01130 [D374Y]; assay: Inhibition of PCSK9 D374Y mutant (unknown origin) and LDLR protein-protein interaction in human PBMC assessed as increase in LDLR expression on lymphocyte surface at 0.1 to 0.4 uM measured after 4 hrs by flow cytometry analysis; type: cell-based; method in brief: as §3
[18] = Terminal half life in CD1 mouse at 0.4 mg/kg, iv administered as cassette dose measured upto 24 hrs by LC-MS/MS analysis; type: ADME, organism-based; settings: in vivo, read-out: beta t1/2 (converted); method in brief: as §1

## Cc1cn(-c2cc(CN3CCC[C@H](N)C3)cc(NC(=O)c3ccc(C)c(Oc4ccccc4)c3)c2)cn1
[1]
  Vd: 9.13 L/kg
[2]
  IC50: 537 nM
[3]
  bioavailability: 0.527%
[4]
  Cmax: 52.6 ng/mL
[5]
  Activity: Non-Toxic
[6]
  IC50: > 10000 nM
[7]
  T>IC50: >= 16 hr
[8]
  inhibition: Active
[9]
  Activity: Non-Toxic
[10]
  inhibition: Dose-dependent effect
[11]
  bioavailability: 91.3%
[12]
  Tmax: 2 h
[13]
  Activity: Active
[14]
  AUC(0-t) at 24 h: 92.3 ng·h/mL
[15]
  MRT inf: 3.56 h
[16]
  half-life: 5.47 h
[17]
  inhibition: inactive
[18]
  half-life: 25.7 h

Reference: ChEMBL document CHEMBL4627281, “A small molecule inhibitor of PCSK9 that antagonizes LDL receptor binding via interaction with a cryptic PCSK9 binding groove” (Bioorg Med Chem, 2020)
